The values that follow come from ChEMBL document CHEMBL4219228, “Substituent effect of N-benzylated gramine derivatives that prevent the PP2A inhibition and dissipate the neuronal Ca2+ overload, as a multitarget strategy for the treatment of Alzheimer's disease” (Bioorg Med Chem, 2018).

The target in series [1] is Glutamate NMDA receptor (Rattus norvegicus) (UniProt P35439+Q00959+Q00960+Q00961+Q62645+Q8VHN2+Q9R1M7). The series can be described thus: Inhibition of NMDA receptor in rat cortical embryonic neurons assessed as reduction in NMDA-induced cytosolic calcium level at 10 uM by Fluo-4 AM dye based fluorescence assay relative to control. In short, it runs like this: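 Cortical neurons came from E18 rat embryos (two pregnant rats). They were loaded with Fluo-4/AM (3 µM) in Krebs-HEPES, incubated with compound at 10 µM, then stimulated with NMDA 10 µM, and fluorescence was read at ex 485/em 520 nm. Normalized ΔF is reported as % blockade against vehicle (DMSO 0.1%), with ≥4 independent experiments in triplicate.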

The test system of series [2] is Voltage-gated calcium channel. The series can be described thus: Inhibition of KCl-induced cytosolic voltage gated calcium channel opening in human SH-SY5Y cells at 10 uM by Fluo-4 AM dye based fluorescence assay relative to control. Format: cell-based. The gist of the method:
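SH-SY5Y cells were loaded with Fluo-4/AM (10 µM) in Krebs-HEPES and preincubated with compound at 10 µM. They were then depolarized with 70 mM K+, and fluorescence (ex 485/em 520 nm) was monitored in real time. ΔF = (Fx−F0)/(Fmax−Fmin), using Triton X-100 for Fmax and MnCl2 for Fmin. Values are % blockade (100−ΔF) against vehicle (DMSO 0.1%), with ≥4 independent experiments in triplicate.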

The target of series [3] is Voltage-gated calcium channel. The series can be described thus: Inhibition of KCl-induced cytosolic voltage gated calcium channel opening in human SH-SY5Y cells by Fluo-4 AM dye based fluorescence assay. Format: cell-based. In short, it runs like this: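 Fluo-4/AM-loaded (10 µM) SH-SY5Y cells in Krebs-HEPES received compound at several concentrations before 70 mM K+ depolarization, with readings at ex 485/em 520 nm. ΔF was normalized to vehicle (DMSO 0.1%) cultures. IC50 is the concentration halving ΔF, from a variable-slope non-linear regression of log concentration vs normalized response. Three experiments in triplicate.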

Series [4] has as its target T1, Serine/threonine-protein phosphatase 2A 55 kDa regulatory subunit B alpha isoform (Homo sapiens) (UniProt P63151).
T1 sequence (whole entry): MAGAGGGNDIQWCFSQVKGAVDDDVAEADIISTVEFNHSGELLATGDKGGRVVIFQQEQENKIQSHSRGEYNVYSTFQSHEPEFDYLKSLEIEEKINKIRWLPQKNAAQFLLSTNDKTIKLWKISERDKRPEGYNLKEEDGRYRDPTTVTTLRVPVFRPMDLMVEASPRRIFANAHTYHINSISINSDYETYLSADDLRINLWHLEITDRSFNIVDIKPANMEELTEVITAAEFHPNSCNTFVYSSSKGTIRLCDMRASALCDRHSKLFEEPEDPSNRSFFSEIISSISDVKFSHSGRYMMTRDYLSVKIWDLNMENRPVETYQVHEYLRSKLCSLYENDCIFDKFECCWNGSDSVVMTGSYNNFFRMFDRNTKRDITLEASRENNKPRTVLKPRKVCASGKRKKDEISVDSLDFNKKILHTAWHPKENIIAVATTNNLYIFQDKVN
The series is described as follows: Reversal of okadaic acid mediated PP2A PR55alpha B regulatory subunit inactivation in human SH-SY5Y cells at 0.1 uM preincubated for 24 hrs followed by cotreatment with PPA2 inhibitor okadaic acid for 18 hrs measured over 30 mins by pNPP based spectrophotometric analysis. Format: cell-based. The gist of the method: (§1)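 SH-SY5Y cells were preincubated with compound for 24 h, then exposed for 18 h to okadaic acid 15 nM plus compound in fresh MEM/F12 with 1% FBS. Phosphatase activity was measured by pNPP dephosphorylation for 30 min at 37 °C, reading p-nitrophenolate at 405 nm. Values were normalized to cells not exposed to OA; at least three independent experiments.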

For series [5], the system named is SH-SY5Y. The series can be described thus: Neuroprotective activity against okadaic acid-induced cell death in human SH-SY5Y cells assessed as cell viability at 0.1 uM preincubated for 24 hrs followed by cotreatment with PPA2 inhibitor okadaic acid measured after 20 hrs by MTT assay (reference value: 50.1 +/- 0.2%). The note with it: read-out: Activity. In kind it is functional.

Series [6] concerns SH-SY5Y. The series is described as follows: Cytotoxicity against human SH-SY5Y cells assessed as cell viability at 3 uM incubated for 48 hrs by MTT assay. (In general: Tetrazolium assays rely on reduction of a dye to a coloured formazan, in cell work by metabolically active cells.)
For series [7], the system named is SH-SY5Y. The series can be described thus: Cytotoxicity against human SH-SY5Y cells assessed as cell viability at 10 uM incubated for 48 hrs by MTT assay.
For series [8], the target named is T1, Serine/threonine-protein phosphatase 2A 55 kDa regulatory subunit B alpha isoform (Homo sapiens). The series is described as follows: Reversal of okadaic acid mediated PP2A PR55alpha B regulatory subunit inactivation in human SH-SY5Y cells assessed as residual activity at 0.1 uM preincubated for 24 hrs followed by cotreatment with PPA2 inhibitor okadaic acid for 18 hrs measured over 30 mins by pNPP based spectrophotometric analysis relative to control. Format: cell-based. The gist of the method: as §1

Active and inactive are the calls of the source. The calls are words filed in the database; no cut-off is given here.

On to `CC12CC3CC(C)(C1)CC(N)(C3)C2`, for which the inhibition (commonly the change of the read-out against control, counted positive when it falls) in series [1] was 41%.
Consider `Cc1ccc2c(c1)c(CN1CCCCC1)cn2Cc1ccc(Cl)cc1`, for which the “inhibition (INH)” value in series [2] came out at 95%. In addition, the inhibition in series [1] worked out at 52%. In series [3], the IC50 (in general, the midpoint of a concentration-inhibition curve) came to 3 µM. The result in series [4] was Active. Besides, in the series with SH-SY5Y [5], the viability at 0.1 µM was 67%. Moreover, the Activity entry with SH-SY5Y [6] was “Non-Toxic”; with SH-SY5Y [7], “Toxic”.
In the case of `Cc1ccc2c(c1)c(CN1CCCCC1)cn2Cc1ccc(F)cc1`, the “inhibition (INH)” value in series [2] stood at 79%. Besides, the inhibition in series [1] worked out at 34%. In series [3], the 50% inhibitory concentration (IC50) stood at 4.8 µM. Further, the results for the Activity (in series [8]; in the series on SH-SY5Y [6]) were 93% and “Non-Toxic”, respectively. In addition, in series [4], the result was Active. For the same molecule, the viability at 0.1 µM with SH-SY5Y [5] came out at 67%.
Consider `Cc1ccc2c(c1)c(CN1CCCCC1)cn2Cc1cccc(Cl)c1`, for which the “inhibition (INH)” value in series [2] turned out to be 97%. Also, in series [1], the inhibition worked out at 37%. Besides, the IC50 in series [3] came to 2.2 µM. Further, in series [4], the result was Active. In addition, the viability at 0.1 µM in the series on SH-SY5Y [5] came to 67%. Besides, the Activity entry in the series on SH-SY5Y [6] is reported as “Non-Toxic”; in the series on SH-SY5Y [7], “Toxic”.
`COC(=O)C1=C(C)NC(C)=C(C(=O)OC)C1c1ccccc1[N+](=O)[O-]` [NIFEDIPINE]: the “inhibition (INH)” value in series [2] is given as 32%.
In the case of `Cc1ccc2c(c1)c(CN1CCCCC1)cn2Cc1ccccc1`, the “inhibition (INH)” value in series [2] came to 87%. Besides, in series [1], the inhibition amounted to 42%. Besides, the concentration for half-maximal inhibition (IC50) in series [3] turned out to be 3.4 µM. In series [4], the result was Active. The viability at 0.1 µM in the series with SH-SY5Y [5] turned out to be 73%.
With `Cc1ccc(Cn2cc(CN3CCCCC3)c3cc(C)ccc32)cc1`, the “inhibition (INH)” value in series [2] is recorded as 94%. Further, the inhibition in series [1] is 32%. In addition, the IC50 in series [3] came to 3.6 µM. The outcome in series [4] was Active. In the series with SH-SY5Y [5], the viability at 0.1 µM was 67%. In addition, in the series with SH-SY5Y [6], the Activity entry is given as “Non-Toxic”.
As for `Cc1ccc2c(c1)c(CN1CCCCC1)cn2Cc1cccc([N+](=O)[O-])c1`, the “inhibition (INH)” value in series [2] amounted to 90%. Further, in series [1], the inhibition is 22%. Moreover, the IC50 in series [3] was found to be 3 µM. For the same molecule, the viability at 0.1 µM in the series on SH-SY5Y [5] came out at 67%. For the same molecule, in the series on SH-SY5Y [6], the Activity result is on record as “Non-Toxic”.
On to `Cc1ccc2c(c1)c(CN1CCCCC1)cn2Cc1ccccc1[N+](=O)[O-]`, for which the “inhibition (INH)” value in series [2] turned out to be 90%. For the same molecule, in series [1], the inhibition was found to be 24%. Moreover, the IC50 in series [3] came to 1.8 µM. The viability at 0.1 µM with SH-SY5Y [5] amounted to 70%. In addition, the Activity entry in the series with SH-SY5Y [6] is “Non-Toxic”.
